Experimental data gathered from unrelated publications.
Protocols differ between the studies behind these lines.
Target: Tyrosine-protein kinase Lyn (LYN, Homo sapiens, UniProt P07948)

SMILES | test | conditions | remaining binding
Cc1ccc(-n2nc(C(C)(C)C)cc2NC(=O)Nc2ccc(-n3c(N)c(C(N)=O)c4nc5ccc(NCCCN)cc5nc43)cc2)cc1 | cell-free assay, competition with immobilised ligand | 1 µM | 0.5%
COc1ccnn2ncc(-c3ccnc(N(C)C)n3)c12 | binding | 1 µM | 100%
O=C(Nc1c[nH]nc1C(=O)NC1CCNCC1)c1cc(F)cc(F)c1 | binding, competition with immobilised ligand | 1 µM | 100%
Cc1cnn2ncc(-c3ccnc(N(C)C)n3)c2c1 | binding | 1 µM | 92%
C=CC(=O)N1CCC(C(=O)NCC(=O)N2CCN(c3nc(-c4cnc(N)nc4C(F)F)nc(N4CCOCC4)n3)CC2)CC1 | binding, competition with immobilised ligand | 1 µM | 100%
CN(C)C(=O)Cn1cc(-c2nc([C@@](C)(c3ccc(-c4cnc(N)nc4)cc3)C3CC3)no2)cn1 | cell-free assay, competition with immobilised ligand | 1 µM | 87%
FC(F)(F)Oc1cccc(-c2cnc3ccc(-c4ccncc4)nn23)c1 | cell-free assay, competition with immobilised ligand | 5 µM | 93%
N[C@@H]1CCN(c2nccc(-c3cnn4ncccc34)n2)C1 | binding | 1 µM | 100%
CCCCN(CCCC)C(=O)CN1C[C@@H](c2cc(OC)c3c(c2)OCO3)[C@H](C(=O)O)[C@H]1CC(C)(C)CCC | cell-free assay, competition with immobilised ligand | 1 µM | 75.1%
C[C@@H]1CCN(c2nccc(-c3cnn4ncccc34)n2)C1 | binding | 1 µM | 93%
COCCOc1nc(-c2ccc(Cl)nc2)nc2c1CN(C(=O)c1ncn3ccccc13)CC2 | cell-free assay, competition with immobilised ligand | 0.1 µM | 73%
COc1cnc(Nc2cccc(S(N)(=O)=O)c2)nc1N1CCN(c2ccccc2)CC1 | binding, competition with immobilised ligand | 1 µM | 92%
CN(C)c1nccc(-c2cnc3ncccn23)n1 | binding | 1 µM | 100%
Nc1cnc(N2CCc3cc(S(=O)(=O)Nc4c(F)cc(Cl)cc4F)cc(N4CCCC4=O)c32)nc1 | cell-free assay, competition with immobilised ligand | 1 µM | 88%
O=C(c1ccc(Nc2ncc(Cl)c(-c3ccc(Cl)s3)n2)cc1)N1CCC(N2CCCC2)CC1 | binding, competition with immobilised ligand | 1 µM | 87%
c1cnn2ncc(-c3ccnc(N4CCC45COC5)n3)c2c1 | binding | 1 µM | 88%
Nc1ncc2c(n1)-c1c([nH]c3ccc(C#CC4CC4)cc13)CCCC2 | binding, competition with immobilised ligand | 1 µM | 93%
CN(C)c1ncc(F)c(-c2cnn3ncccc23)n1 | binding | 1 µM | 100%
CCS(=O)(=O)c1cc2cc(C[C@@](O)(CC(C)(C)c3ccc(F)cc3C(N)=O)C(F)(F)F)[nH]c2cn1 | cell-free assay, competition with immobilised ligand | 1 µM | 100%
O=C(c1ccc(Nc2ncc(Cl)c(-c3cc4ccccc4s3)n2)cc1)N1CCC(N2CCCC2)CC1 | binding, competition with immobilised ligand | 1 µM | 83%
O=c1nc(-c2ccccn2)sc2ccccc12 | cell-free assay, competition with immobilised ligand | 1 µM | 100%
COc1cnc(Nc2cccc(S(N)(=O)=O)c2)nc1N1CCN(c2ccccc2)C(=O)C1 | binding, competition with immobilised ligand | 1 µM | 100%
O=C(Nc1cnc(Oc2ccc(F)cc2)nc1)N1CCc2ncccc2[C@@H]1c1ccc(F)cc1 | cell-free assay, competition with immobilised ligand | 1 µM | 82%
O=C(NCCCN1CCOCC1)c1ccc(Nc2ncc(Cl)c(-c3ccc(Cl)s3)n2)cc1 | binding, competition with immobilised ligand | 1 µM | 87%
